According to ChEMBL document CHEMBL4433227, “Enhancing the ligand efficiency of anti-HIV compounds targeting frameshift-stimulating RNA” (Bioorg Med Chem, 2019):
The source made the active and inactive calls. No cut-off for these calls is given here.

Columns and labels:
[1] = (§1) Competitive binding affinity to HIV-1 FSS RNA assessed as dissociation constant in presence of bulk yeast tRNA by SPR assay; design: species or system Human immunodeficiency virus 1
[2] = test system: Human immunodeficiency virus 1; experiment: Binding affinity to HIV-1 FSS RNA assessed as association rate constant by SPR assay
How it was run: (§2)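 Compounds injected in HBS at 80 μL/min for 1 min, at least two injections per concentration. Each curve fit to a 1:1 Langmuir model, using the two lowest fittable concentrations. Kinetic constants averaged.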

[3] = test system: Human immunodeficiency virus 1; experiment: Binding affinity to HIV-1 FSS RNA assessed as dissociation rate constant by SPR assay; how it was run: as §2
[4] = Binding affinity to HIV-1 FSS RNA assessed as dissociation constant by SPR assay; design: species or system Human immunodeficiency virus 1; how it was run: as §2
[5] = test system: Human immunodeficiency virus 1; experiment: as §1
[6] = test system: Human immunodeficiency virus; experiment: Binding affinity to HIV frameshift-stimulating RNA assessed as upregulation of HIV p160 Gag-pol protein expression by Western blot analysis
[7] = test system: Human immunodeficiency virus; experiment: Antiviral activity against pseudotyped HIV assessed as reduction in viral production; type: functional, organism-based
[8] = test system: Human immunodeficiency virus; experiment: Antiviral activity against pseudotyped HIV assessed as reduction in viral infectivity; type: functional, organism-based
[9] = Cytotoxicity against human HEK293FT cells assessed as reduction in viability at < 40 uM after 24 hrs by WST1 assay; type: cell-based
How it was run: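 HEK293FT cells, 2.5×10^4/well in triplicate, grown in DMEM with 10% FBS and 1% pen-strep at 37 °C. After 4 h adherence, compound dilutions added for 24 h. WST-1 then added for 1 h and the signal read on a plate reader. Mitochondrial activity taken as the metabolic read-out.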

[10] = test system: Human immunodeficiency virus 1; experiment: Antiviral activity against HIV1 3B infected in human MT2 cells assessed as reduction in p24 Gag protein production at 25 uM on day 6 post infection by ELISA relative to control; type: functional; design: scale not given: the % may be the effect or the level left
[11] = test system: Human immunodeficiency virus 1; experiment: Binding affinity to HIV-1 FSS RNA at 2 uM dialyzed up to 36 hrs by HPLC analysis
How it was run: (§3)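 RNAs refolded at 2.5 μM in PBS with 1 mM EDTA (25 °C, 90 °C, then 27 °C). Tubes (3500 MWCO) held 200 μL of RNA, in duplicate, with an RNA-free control tube. Dialysis against 2.0 μM compound in PBS for 36 h. Compound concentration inside the tubes measured by HPLC.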

Homo sapiens [12] = species on record: Homo sapiens; experiment: Binding affinity to human IRF5 RNA at 2 uM dialyzed up to 36 hrs by HPLC analysis; how it was run: as §3
Homo sapiens [13] = species on record: Homo sapiens; experiment: Binding affinity to human BDNF RNA at 2 uM dialyzed up to 36 hrs by HPLC analysis; how it was run: as §3
[14] = test system: Human immunodeficiency virus 1; experiment: Antiviral activity against HIV1 3B infected in human MT2 cells assessed as reduction in p24 Gag protein production on day 6 post infection by ELISA; type: functional, organism-based; conditions: Human immunodeficiency virus 1, 3B, MT2, 144 h
[15] = test system: Human immunodeficiency virus 1; experiment: Antiviral activity against patient derived multidrug resistant HIV1 AD.MDR01; type: functional, organism-based
[16] = test system: Human immunodeficiency virus 1; experiment: Antiviral activity against HIV1 3B; type: functional, organism-based

Structure (SMILES) | Kd [1] [nM] | Ka [2] | Kdiss [3] | Kd [4] [nM] | Activity [10] [%] | other results
CCc1nc2cc3ccccc3cc2cc1C(=O)N[C@@H](C/C=C\C[C@H](NC(=O)c1cc2cc3ccccc3cc2nc1CC)C(=O)N1CCC[C@H]1C(=O)N[C@@H](Cc1ccccc1)C(=O)NCCCN)C(=O)N1CCC[C@H]1C(=O)N[C@@H](Cc1ccccc1)C(=O)NCCCN |  |  |  | 102 |  | Activity [6]: Dose-dependent effect; Activity [7]: Active; Activity [8]: Active
CN(C(=O)c1cnc2ccccc2c1)[C@@H](CCn1cc(C[C@@H](C(=O)N2C[C@H](O)C[C@H]2C(=O)N(C)[C@@H](Cc2ccccc2)C(N)=O)N(C)C(=O)c2cnc3ccccc3c2)nn1)C(=O)N1C[C@H](O)C[C@H]1C(=O)N(C)[C@@H](Cc1ccccc1)C(N)=O |  | 4.09 ×10³ /M.s | 5.41 ×10⁻³ /s | 1470 |  | 
CCc1nc2cc3ccccc3cc2cc1C(=O)N(C)[C@@H](CCn1cc(C[C@@H](C(=O)N2CCC[C@H]2C(=O)N(C)[C@@H](Cc2ccccc2)C(=O)NCCCN)N(C)C(=O)c2cc3cc4ccccc4cc3nc2CC)nn1)C(=O)N1CCC[C@H]1C(=O)N(C)[C@@H](Cc1ccccc1)C(=O)NCCCN | 130 | 1.9 ×10⁵ /M.s | 3 ×10⁻³ /s | 16 |  | Activity [6]: Dose-dependent effect; IC50 [14]: 4.86 µM; Activity [15]: Active; Activity [7]: Active; Activity [8]: Active; Activity [16]: Active
CCc1nc2ccccc2cc1C(=O)N(C)[C@@H](CCn1cc(C[C@@H](C(=O)N2C[C@H](O)C[C@H]2C(=O)N(C)[C@@H](Cc2ccccc2)C(=O)NCCCN)N(C)C(=O)c2cc3ccccc3nc2CC)nn1)C(=O)N1C[C@H](O)C[C@H]1C(=O)N(C)[C@@H](Cc1ccccc1)C(=O)NCCCN | 441 | 1.49 ×10⁴ /M.s | 6.8 ×10⁻³ /s | 583 | 63 | 

Now from value to molecule, other results behind:

Kd [1] [nM] | Ka [2] | Kdiss [3] | Kd [4] [nM] | Structure (SMILES) | Activity [10] [%] | other results
16800 | 1.69 ×10³ /M.s | 2.07 ×10⁻² /s | 19300 | CCc1nc2ccccc2cc1C(=O)N(C)[C@@H](CCn1cc(C[C@@H](C(=O)N2CCC[C@H]2C(=O)N(C)[C@@H](Cc2ccccc2)C(N)=O)N(C)C(=O)c2cc3ccccc3nc2CC)nn1)C(=O)N1CCC[C@H]1C(=O)N(C)[C@@H](Cc1ccccc1)C(N)=O |  | 
 |  |  | 779000 | NC[C@@H]1O[C@H](O[C@H]2[C@@H](O)[C@H](O[C@@H]3[C@@H](O)[C@H](N)C[C@H](N)[C@H]3O[C@H]3O[C@H](CN)[C@@H](O)[C@H](O)[C@H]3N)O[C@@H]2CO)[C@H](N)[C@@H](O)[C@@H]1O [FRAMYCETIN] |  | Activity [5]: inactive
132 | 6.49 ×10⁴ /M.s | 2.37 ×10⁻² /s | 497 | CCc1nc2ccccc2cc1C(=O)N(C)[C@@H](CCn1cc(C[C@@H](C(=O)N2CCC[C@H]2C(=O)N(C)[C@@H](Cc2ccccc2)C(=O)NCCCN)N(C)C(=O)c2cc3ccccc3nc2CC)nn1)C(=O)N1CCC[C@H]1C(=O)N(C)[C@@H](Cc1ccccc1)C(=O)NCCCN | 63 | Activity [9]: Toxic
183 | 6.74 ×10⁴ /M.s | 5.42 ×10⁻³ /s | 110 | CN(C(=O)c1cnc2ccccc2c1)[C@@H](CCn1cc(C[C@@H](C(=O)N2C[C@H](O)C[C@H]2C(=O)N(C)[C@@H](Cc2ccccc2)C(=O)NCCCN)N(C)C(=O)c2cnc3ccccc3c2)nn1)C(=O)N1C[C@H](O)C[C@H]1C(=O)N(C)[C@@H](Cc1ccccc1)C(=O)NCCCN | 63 | 
124 | 5.66 ×10⁴ /M.s | 2.26 ×10⁻³ /s | 62.2 | CN(C(=O)c1cnc2ccccc2c1)[C@@H](CCn1cc(C[C@@H](C(=O)N2CCC[C@H]2C(=O)N(C)[C@@H](Cc2ccccc2)C(=O)NCCCN)N(C)C(=O)c2cnc3ccccc3c2)nn1)C(=O)N1CCC[C@H]1C(=O)N(C)[C@@H](Cc1ccccc1)C(=O)NCCCN | 63 | Activity [11]: Active; Activity (Homo sapiens [12]): Active; Activity (Homo sapiens [13]): Active
